Reference: ChEMBL document CHEMBL4368918, “Structure-Based Design of Inhibitors Selective for Human Proteasome β2c or β2i Subunits” (J Med Chem, 2019)
Active and inactive are the calls of the source. The rule behind the calls is not given here.

Assays:
[1] = molecular target: T1, Proteasome subunit beta type-10 (Homo sapiens, UniProt P40306); experiment: Inhibition of 20S immunoproteasome beta 2 (unknown origin) by cell based ABPP assay
T1 sequence (P40306 whole entry): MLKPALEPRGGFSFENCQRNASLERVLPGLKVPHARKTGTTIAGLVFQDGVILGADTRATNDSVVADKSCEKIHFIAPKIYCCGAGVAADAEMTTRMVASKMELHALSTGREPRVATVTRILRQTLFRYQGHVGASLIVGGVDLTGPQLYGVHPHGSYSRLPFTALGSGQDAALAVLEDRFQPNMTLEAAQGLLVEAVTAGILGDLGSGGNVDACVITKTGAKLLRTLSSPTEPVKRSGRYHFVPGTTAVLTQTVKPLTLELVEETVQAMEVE
How it was run: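 Living RPMI-8226 cells, (5–8) ×10^5 cells/mL, exposed to inhibitor 1 h at 37 °C, washed, lysed in digitonin buffer 1 h on ice; residual activity labelled with cocktail ABPs, SDS-PAGE in-gel fluorescence, bands divided by mock, Coomassie staining to correct loading. IC50 from mean of three independent experiments.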

Homo sapiens [2] = organism: Homo sapiens; experiment: Selectivity ratio of IC50 for 20S immunoproteasome beta 2 (unknown origin) to IC50 for 20S constitutive proteasome beta 2 trypsin-like activity (unknown origin)
[3] = molecular target: T1, Proteasome subunit beta type-10; experiment: Inhibition of 20S immunoproteasome beta 2 in human Raji cell lysates after 1 hr by competitive ABPP assay; assay type: subcellular, Lysate
[4] = molecular target: T2, Proteasome Macropain subunit MB1 (Homo sapiens, UniProt P28074); experiment: Inhibition of 20S constitutive proteasome beta 5 chymotrypsin-like activity in human RPMI8226 cell lysates after 1 hr by coomassie brilliant blue staining-based fluorescence assay; assay type: subcellular, Lysate
T2 sequence (P28074 whole entry): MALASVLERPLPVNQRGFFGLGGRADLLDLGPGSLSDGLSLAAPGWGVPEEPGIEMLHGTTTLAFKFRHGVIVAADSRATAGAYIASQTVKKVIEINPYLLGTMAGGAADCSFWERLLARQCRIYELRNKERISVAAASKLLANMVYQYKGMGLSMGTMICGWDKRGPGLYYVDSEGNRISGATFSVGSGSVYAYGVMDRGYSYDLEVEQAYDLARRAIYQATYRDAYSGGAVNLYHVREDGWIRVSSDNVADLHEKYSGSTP
How it was run: (§1)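 Cells at (5–8)×10⁵ cells/mL were exposed to inhibitor for 1 h at 37 °C, washed in PBS and lysed on ice for 1 h in digitonin/ATP buffer. Residual activity was read by cocktail-ABP labeling, SDS-PAGE and fluorescence densitometry relative to mock, with Coomassie staining correcting for loading. IC50 came from three independent experiments.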

[5] = molecular target: T2, Proteasome Macropain subunit MB1; experiment: Inhibition of 20S constitutive proteasome beta 5 chymotrypsin-like activity in human Raji cell lysates after 1 hr by competitive ABPP assay; assay type: subcellular, Lysate
[6] = molecular target: T3, Proteasome subunit beta type-8 (Homo sapiens, UniProt P28062); experiment: Inhibition of 20S immunoproteasome beta 5 in human Raji cell lysates after 1 hr by competitive ABPP assay; assay type: subcellular, Lysate
T3 sequence (P28062 whole entry): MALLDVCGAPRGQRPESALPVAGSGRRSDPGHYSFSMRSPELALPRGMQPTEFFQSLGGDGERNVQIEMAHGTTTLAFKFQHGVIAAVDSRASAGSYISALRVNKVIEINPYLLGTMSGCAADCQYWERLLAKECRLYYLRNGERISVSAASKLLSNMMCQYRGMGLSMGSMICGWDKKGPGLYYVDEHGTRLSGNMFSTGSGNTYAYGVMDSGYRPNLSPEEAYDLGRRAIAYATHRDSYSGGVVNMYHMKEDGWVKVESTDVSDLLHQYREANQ

[7] = molecular target: T4, Proteasome subunit beta type-6 (Homo sapiens, UniProt P28072); experiment: Inhibition of 20S constitutive proteasome beta 1 caspase-like activity in human Raji cell lysates after 1 hr by competitive ABPP assay; assay type: subcellular, Lysate
T4 sequence (P28072 whole entry): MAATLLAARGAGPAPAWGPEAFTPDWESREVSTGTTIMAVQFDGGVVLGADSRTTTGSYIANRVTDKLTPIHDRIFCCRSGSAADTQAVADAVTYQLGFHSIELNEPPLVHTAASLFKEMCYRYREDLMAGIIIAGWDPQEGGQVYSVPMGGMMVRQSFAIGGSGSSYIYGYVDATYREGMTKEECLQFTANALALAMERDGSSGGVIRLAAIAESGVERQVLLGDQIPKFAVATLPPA
How it was run: (§2)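 Raji cells were sonicated in 3 volumes of Tris pH 7.5 lysis buffer containing DTT, MgCl₂, sucrose, 2 mM ATP and 0.05% digitonin. Lysate (5 μg protein, in buffer with 2 mM ATP and glycerol) was preincubated with inhibitor for 1 h at 37 °C, then with a cocktail of three fluorescent ABPs for 1 h. In-gel fluorescence densitometry was normalized to mock. IC50 came from the mean of three experiments.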

[8] = molecular target: T5, Proteasome subunit beta type-9 (Homo sapiens, UniProt P28065); experiment: Inhibition of 20S immunoproteasome beta 1 in human Raji cell lysates after 1 hr by competitive ABPP assay; assay type: subcellular, Lysate
T5 sequence (P28065 whole entry): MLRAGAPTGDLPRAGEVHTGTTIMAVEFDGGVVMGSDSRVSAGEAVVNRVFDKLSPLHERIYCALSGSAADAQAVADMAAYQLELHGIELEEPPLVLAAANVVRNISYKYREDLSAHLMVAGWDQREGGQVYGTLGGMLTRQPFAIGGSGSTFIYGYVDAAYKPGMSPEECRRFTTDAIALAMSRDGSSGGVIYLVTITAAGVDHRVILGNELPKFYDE
How it was run: as §2, with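 “h. […]” for “h.”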

Homo sapiens [9] = organism: Homo sapiens; experiment: Selectivity ratio of IC50 for 20S immunoproteasome beta 2 in human Raji cell lysates to IC50 for 20S constitutive proteasome beta 2 trypsin-like activity in human Raji cells; assay type: cell-based
Homo sapiens [10] = organism: Homo sapiens; experiment: Selectivity ratio of IC50 for 20S immunoproteasome beta 1 in human Raji cell lysates to IC50 for 20S constitutive proteasome beta 2 trypsin-like activity in human Raji cells; assay type: cell-based
Homo sapiens [11] = organism: Homo sapiens; experiment: Selectivity ratio of IC50 for 20S constitutive proteasome beta 1 caspase-like activity in human Raji cell lysates to IC50 for 20S constitutive proteasome beta 2 trypsin-like activity in human Raji cells; assay type: cell-based
Homo sapiens [12] = organism: Homo sapiens; experiment: Selectivity ratio of IC50 for 20S immunoproteasome beta 5 in human Raji cell lysates to IC50 for 20S constitutive proteasome beta 2 trypsin-like activity in human Raji cells; assay type: cell-based
Homo sapiens [13] = organism: Homo sapiens; experiment: Selectivity ratio of IC50 for 20S constitutive proteasome beta 5 chymotrypsin-like activity in human Raji cell lysates to IC50 for 20S constitutive proteasome beta 2 trypsin-like activity in human Raji cells; assay type: cell-based
[14] = molecular target: T6, Proteasome subunit beta type-7 (Homo sapiens, UniProt Q99436); experiment: Inhibition of 20S constitutive proteasome beta 2 trypsin-like activity in human RPMI8226 cell lysates after 1 hr by coomassie brilliant blue staining-based fluorescence assay; assay type: subcellular, Lysate
T6 sequence (Q99436 whole entry): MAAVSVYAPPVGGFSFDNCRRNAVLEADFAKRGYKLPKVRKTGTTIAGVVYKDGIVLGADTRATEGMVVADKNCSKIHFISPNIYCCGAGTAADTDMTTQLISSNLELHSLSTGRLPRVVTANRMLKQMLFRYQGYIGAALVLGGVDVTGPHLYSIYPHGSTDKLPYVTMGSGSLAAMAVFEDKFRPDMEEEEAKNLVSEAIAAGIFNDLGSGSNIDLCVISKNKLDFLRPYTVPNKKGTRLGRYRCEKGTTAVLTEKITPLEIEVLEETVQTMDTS

[15] = molecular target: T1, Proteasome subunit beta type-10; experiment: Inhibition of 20S immunoproteasome beta 2 in human RPMI8226 cell lysates after 1 hr by coomassie brilliant blue staining-based fluorescence assay; assay type: subcellular, Lysate
[16] = molecular target: T3, Proteasome subunit beta type-8; experiment: Inhibition of 20S immunoproteasome beta 5 in human RPMI8226 cell lysates after 1 hr by coomassie brilliant blue staining-based fluorescence assay; assay type: subcellular, Lysate
How it was run: as §1, with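 “Living RPMI-8226 cells were grown in RPMI-1640 with 10% FCS. Cells” for “Cells”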

[17] = molecular target: T5, Proteasome subunit beta type-9; experiment: Inhibition of 20S immunoproteasome beta 1 in human RPMI8226 cell lysates after 1 hr by coomassie brilliant blue staining-based fluorescence assay; assay type: subcellular, Lysate
How it was run: as §1, with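 “Living RPMI-8226 cells were grown in RPMI-1640 with 10% FCS. Cells” for “Cells”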

[18] = molecular target: T7, Proteasome subunit beta type-10 (Homo sapiens) (UniProt P40306); experiment: Binding affinity to 20S immunoproteasome beta 2 in human Raji cell lysates at 3 uM by ABPP assay; assay type: subcellular; details: Lysate
T7 sequence (whole entry): T1 sequence (P40306 whole entry)
How it was run: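 Raji lysate (5 μg total protein, Tris pH 7.5, DTT, MgCl₂, glycerol, 2 mM ATP) was labeled with the BODIPY(FL) probe for 1 h at 37 °C. […] The wet gel was scanned at Cy2 settings.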

CC(C)C[C@H](NC(=O)[C@H](Cc1ccccc1)N=[N+]=[N-])C(=O)NCC(=O)N[C@H](/C=C/S(C)(=O)=O)Cc1ccc(CN)cc1
IC50 [1]: 5900 nM | Ratio IC50 (Homo sapiens [2]): 224 | IC50 [3]: 2500 nM | IC50 [4]: > 10 µM | IC50 [5]: 8600 nM | IC50 [6]: 12700 nM | IC50 [7]: > 100 µM | IC50 [8]: > 100 µM | Ratio IC50 (Homo sapiens [9]): 54 | Ratio IC50 (Homo sapiens [10]): > 2200 | Ratio IC50 (Homo sapiens [11]): > 2200 | Ratio IC50 (Homo sapiens [12]): 187 | Ratio IC50 (Homo sapiens [13]): 276 | IC50 [14]: > 10 µM | IC50 [15]: > 10 µM | IC50 [16]: > 10 µM | IC50 [17]: > 10 µM

CC(C)C[C@H](NC(=O)[C@H](Cc1ccccc1)N=[N+]=[N-])C(=O)N[C@H](C(=O)N[C@H](/C=C/S(C)(=O)=O)Cc1ccc(CN)cc1)[C@@H](C)O
IC50 [1]: 330 nM | IC50 [3]: 110 nM | IC50 [4]: > 10 µM | IC50 [5]: 750 nM | IC50 [6]: 2100 nM | IC50 [7]: > 100 µM | IC50 [8]: > 100 µM | IC50 [15]: > 10 µM | IC50 [16]: > 10 µM | IC50 [17]: > 10 µM

CC1=CC(C)=N/C1=C(/CCCCc1cn(CCOc2ccc(C[C@H](NC(=O)[C@H](C)NC(=O)CN3CCOCC3)C(=O)N[C@@H](CC3CCCC4CCCCC43)C(=O)[C@@]3(C)CO3)cc2)nn1)c1c(C)cc(C)n1B(F)F (stereo not given in full)
Activity [18]: Active

COC1CCC(C[C@H](NC(=O)c2cnc(C)s2)C(=O)N[C@@H](CC(C)C)C(=O)N[C@H](/C=C/S(C)(=O)=O)Cc2ccc(CN)cc2)CC1 (stereo not given in full)
IC50 [1]: > 1000 nM | Ratio IC50 (Homo sapiens [2]): > 4 | IC50 [3]: 3100 nM | IC50 [4]: > 10 µM | IC50 [5]: > 100000 nM | IC50 [6]: > 100000 nM | IC50 [7]: > 100 µM | IC50 [8]: > 100 µM | Ratio IC50 (Homo sapiens [9]): 7 | Ratio IC50 (Homo sapiens [10]): > 220 | Ratio IC50 (Homo sapiens [11]): > 220 | Ratio IC50 (Homo sapiens [12]): > 220 | Ratio IC50 (Homo sapiens [13]): > 220 | IC50 [14]: > 10 µM | IC50 [15]: > 10 µM | IC50 [16]: > 10 µM | IC50 [17]: > 10 µM

CC(C)C[C@H](NC(=O)[C@H](Cc1ccccc1)N=[N+]=[N-])C(=O)N[C@@H](CO)C(=O)N[C@H](/C=C/S(C)(=O)=O)Cc1ccc(CN)cc1
IC50 [1]: 525 nM | IC50 [3]: 230 nM | IC50 [4]: > 10 µM | IC50 [5]: 1400 nM | IC50 [6]: 2200 nM | IC50 [7]: > 100 µM | IC50 [8]: > 100 µM | IC50 [15]: > 10 µM | IC50 [16]: > 10 µM | IC50 [17]: > 10 µM
